Experimental data: ChEMBL document CHEMBL2417515, “Microwave assisted synthesis of some hybrid molecules derived from norfloxacin and investigation of their biological activities” (Eur J Med Chem, 2013)
In brackets after ≈: the same amount, converted by molar mass. Activity calls are given as the source filed them. The rule behind the calls is not given here.

How the values were obtained:
Bacillus cereus = experiment: Antimicrobial activity against Bacillus cereus 702 Roma after 18 to 24 hrs by double microdilution method; assay type: functional
How it was run: (§1)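 Twofold broth microdilution in Mueller-Hinton broth, pH 7.3. Compounds come from 20.000 µg/mL stocks in hexane. […] Ampicillin serves as reference drug and DMSO diluted 1:10 as solvent control.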

Saccharomyces cerevisiae = experiment: Antimicrobial activity against Saccharomyces cerevisiae RSKK 251 after 18 to 24 hrs by double microdilution method; assay type: functional
Candida albicans = experiment: Antimicrobial activity against Candida albicans ATCC 60193 after 18 to 24 hrs by double microdilution method; assay type: functional
Staphylococcus aureus = experiment: Antimicrobial activity against Staphylococcus aureus ATCC 25923 after 18 to 24 hrs by double microdilution method; assay type: functional; how it was run: as §1
[1] = tested on: Mycolicibacterium smegmatis; experiment: Antimicrobial activity against Mycobacterium smegmatis ATCC 607 after 48 to 72 hrs by double microdilution method; assay type: functional
[2] = tested on: Yersinia pseudotuberculosis; experiment: Antimicrobial activity against Yersinia pseudotuberculosis ATCC 911 after 18 to 24 hrs by double microdilution method; assay type: functional
How it was run: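 Double broth microdilution MIC (µg/mL). Mueller-Hinton broth pH 7.3; plates incubated 18–24 h at 35 °C. Compounds dissolved in […] as 20.000 µg/mL stock. Ampicillin as reference antibacterial; DMSO diluted 1:10 as solvent control.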

Pseudomonas aeruginosa = experiment: Antimicrobial activity against Pseudomonas aeruginosa ATCC 43288 after 18 to 24 hrs by double microdilution method; assay type: functional; how it was run: as §1
Enterococcus faecalis = experiment: Antimicrobial activity against Enterococcus faecalis ATCC 29212 after 18 to 24 hrs by double microdilution method; assay type: functional; how it was run: as §1
[3] = molecular target: Urease (Canavalia ensiformis) (UniProt P07374); experiment: Inhibition of Jack bean urease using urea as substrate assessed as production of ammonia at 100 ug/ml after 15 mins
Sequence of Urease (Canavalia ensiformis) (P07374 whole entry, looked up): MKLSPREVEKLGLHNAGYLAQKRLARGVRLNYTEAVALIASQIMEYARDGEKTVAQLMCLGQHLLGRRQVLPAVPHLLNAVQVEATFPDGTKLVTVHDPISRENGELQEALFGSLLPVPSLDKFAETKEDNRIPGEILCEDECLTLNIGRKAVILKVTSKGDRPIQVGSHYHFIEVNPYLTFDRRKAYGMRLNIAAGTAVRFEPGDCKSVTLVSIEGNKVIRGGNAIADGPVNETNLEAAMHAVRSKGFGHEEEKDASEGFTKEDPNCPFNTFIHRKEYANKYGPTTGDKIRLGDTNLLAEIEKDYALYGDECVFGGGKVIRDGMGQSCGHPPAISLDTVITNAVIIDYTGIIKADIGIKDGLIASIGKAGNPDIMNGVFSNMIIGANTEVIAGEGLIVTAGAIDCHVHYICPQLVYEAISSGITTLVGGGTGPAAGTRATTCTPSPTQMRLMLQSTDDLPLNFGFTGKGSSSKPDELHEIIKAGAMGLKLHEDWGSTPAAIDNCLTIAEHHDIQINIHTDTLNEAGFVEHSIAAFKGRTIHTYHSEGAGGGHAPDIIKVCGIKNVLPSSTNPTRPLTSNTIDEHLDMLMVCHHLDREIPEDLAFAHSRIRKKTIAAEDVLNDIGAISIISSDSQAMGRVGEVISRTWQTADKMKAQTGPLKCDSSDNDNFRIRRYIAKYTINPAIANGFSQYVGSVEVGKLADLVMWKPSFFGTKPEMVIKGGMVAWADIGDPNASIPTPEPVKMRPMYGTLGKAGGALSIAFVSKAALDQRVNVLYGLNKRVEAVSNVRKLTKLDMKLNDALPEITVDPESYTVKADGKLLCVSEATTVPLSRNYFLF
How it was run: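 Jack bean urease with buffer (100 mM urea, 0.01 M K2HPO4, 1 mM EDTA, 0.01 M LiCl, pH 8.2) and compound, 15 min at room temperature. Ammonia read by indophenol method (phenol/nitroprusside plus NaOH/NaOCl), A625 after 20 min. % inhibition = 100 − (OD test/OD control)×100. Thiourea as standard; triplicates.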

Urease = Urease (Canavalia ensiformis, UniProt P07374); experiment: Inhibition of Jack bean urease using urea as substrate assessed as production of ammonia after 15 mins
Sequence of Urease (P07374 whole entry): as the sequence (P07374 whole entry, looked up) above
How it was run: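 Jack bean urease in buffer (100 mM urea, 0.01 M K2HPO4, 1 mM EDTA, 0.01 M LiCl, pH 8.2) incubated with compound 15 min at room temperature. Ammonia read by indophenol method (phenol/nitroprusside plus NaOH/NaOCl), absorbance 625 nm after 20 min. % inhibition = 100 − (OD test/OD control)×100. IC50 from serial concentrations (250 to 0.114 µg/mL), triplicate; thiourea standard.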

Structure (SMILES) | MIC (Bacillus cereus) | MIC (Saccharomyces cerevisiae) | MIC (Candida albicans) | MIC (Staphylococcus aureus) | MIC [1] | MIC [2] | MIC (Pseudomonas aeruginosa) | MIC (Enterococcus faecalis) | inhibition [3] [%] | IC50 (Urease) [µM]
CCn1cc(C(=O)O)c(=O)c2cc(F)c(N3CCN(c4ccc(NC(=S)NCc5ccccc5)cc4F)CC3)cc21 | < 1.9 µg/mL | inactive | inactive | < 1.9 µg/mL | 0.97 µg/mL (≈ 1.68 µM) | < 1.9 µg/mL | 31.5 µg/mL (≈ 54.5 µM) | < 1.9 µg/mL |  | 
CCn1cc(C(=O)O)c(=O)c2cc(F)c(N3CCN(C(=O)CCl)CC3)cc21 | 0.21 µg/mL (≈ 0.531 µM) | inactive | inactive | 0.21 µg/mL (≈ 0.531 µM) | 0.42 µg/mL (≈ 1.06 µM) | 1.7 µg/mL (≈ 4.29 µM) | 15.6 µg/mL (≈ 39.4 µM) | 0.21 µg/mL (≈ 0.531 µM) |  | 
CCn1cc(C(=O)O)c(=O)c2cc(F)c(N3CCN(C(=O)CSc4nnc(CN5CCN(c6ccccc6OC)CC5)n4-c4ccccc4)CC3)cc21 |  |  |  |  |  |  |  |  | 86.2 | 27.7
CCNC(=S)Nc1ccc(N2CCN(c3cc4c(cc3F)c(=O)c(C(=O)O)cn4CC)CC2)c(F)c1 | inactive | 250 µg/mL (≈ 485 µM) | 250 µg/mL (≈ 485 µM) | inactive | inactive | inactive | inactive | inactive |  | 
CC1(C)S[C@@H]2[C@H](NC(=O)[C@H](N)c3ccccc3)C(=O)N2[C@H]1C(=O)O [AMPICILLIN] | 15 µg/mL (≈ 42.9 µM) |  |  | 35 µg/mL (≈ 100 µM) |  | 18 µg/mL (≈ 51.5 µM) | > 128 µg/mL | 10 µg/mL (≈ 28.6 µM) |  | 
CCn1cc(C(=O)O)c(=O)c2cc(F)c(N3CCN(c4ccc(NC(=S)NCCCN5CCOCC5)cc4F)CC3)cc21 | 125 µg/mL (≈ 203 µM) | inactive | inactive | 15.6 µg/mL (≈ 25.4 µM) | inactive | 62.5 µg/mL (≈ 102 µM) | 500 µg/mL (≈ 813 µM) | 31.2 µg/mL (≈ 50.8 µM) |  | 
CCn1cc(-c2ccc(Cl)cc2)s/c1=N\c1ccc(N2CCN(c3cc4c(cc3F)c(=O)c(C(=O)O)cn4CC)CC2)c(F)c1 | 1000 µg/mL (≈ 1540 µM) | inactive | inactive | inactive | inactive | inactive | inactive | inactive |  | 
COc1ccccc1N1CCN(CC(=O)N/N=C\c2ccccc2O)CC1 | 31.3 µg/mL (≈ 85 µM) | 62.5 µg/mL (≈ 170 µM) | 250 µg/mL (≈ 679 µM) | 31.3 µg/mL (≈ 85 µM) | 31.3 µg/mL (≈ 85 µM) | 31.3 µg/mL (≈ 85 µM) | 62.5 µg/mL (≈ 170 µM) | 15.6 µg/mL (≈ 42.3 µM) |  | 
CCn1cc(C(=O)O)c(=O)c2cc(F)c(N3CCN(c4ccc(NC(=O)NCc5ccccc5)cc4F)CC3)cc21 | 500 µg/mL (≈ 890 µM) | 250 µg/mL (≈ 445 µM) | 500 µg/mL (≈ 890 µM) | 500 µg/mL (≈ 890 µM) | inactive | inactive | inactive | 500 µg/mL (≈ 890 µM) |  | 
CN[C@@H]1[C@H](O[C@H]2[C@H](O[C@H]3[C@H](O)[C@@H](O)[C@H](N=C(N)N)[C@@H](O)[C@@H]3N=C(N)N)O[C@@H](C)[C@]2(O)C=O)O[C@@H](CO)[C@H](O)[C@H]1O [STREPTOMYCIN] |  |  |  |  | 4 µg/mL (≈ 6.88 µM) |  |  |  |  | 
OC(Cn1cncn1)(Cn1cncn1)c1ccc(F)cc1F [FLUCONAZOLE] |  | < 8 µg/mL | < 8 µg/mL |  |  |  |  |  |  | 
CCn1cc(C(=O)O)c(=O)c2cc(F)c(N3CCN(c4ccc(/N=c5\sc(-c6ccc(Cl)cc6)cn5Cc5ccccc5)cc4F)CC3)cc21 | inactive | 250 µg/mL (≈ 351 µM) | 250 µg/mL (≈ 351 µM) | inactive | inactive | inactive | inactive | 250 µg/mL (≈ 351 µM) |  | 
COc1ccc(/C=N\NC(=O)CN2CCN(c3ccccc3OC)CC2)cc1O | 31.3 µg/mL (≈ 78.6 µM) | 31.3 µg/mL (≈ 78.6 µM) | 62.5 µg/mL (≈ 157 µM) | 31.3 µg/mL (≈ 78.6 µM) | 31.3 µg/mL (≈ 78.6 µM) | 31.3 µg/mL (≈ 78.6 µM) | 31.3 µg/mL (≈ 78.6 µM) | 15.6 µg/mL (≈ 39.2 µM) |  | 
CCn1cc(C(=O)O)c(=O)c2cc(F)c(N3CCN(c4ccc(/N=C5\SC(=O)CN5Cc5ccccc5)cc4F)CC3)cc21 | 125 µg/mL (≈ 202 µM) | 250 µg/mL (≈ 405 µM) | 250 µg/mL (≈ 405 µM) | 125 µg/mL (≈ 202 µM) | 62.5 µg/mL (≈ 101 µM) | 62.5 µg/mL (≈ 101 µM) | inactive | 125 µg/mL (≈ 202 µM) |  | 
CCN1CC(=O)S/C1=N\c1ccc(N2CCN(c3cc4c(cc3F)c(=O)c(C(=O)O)cn4CC)CC2)c(F)c1 | 250 µg/mL (≈ 450 µM) | 250 µg/mL (≈ 450 µM) | 250 µg/mL (≈ 450 µM) | 250 µg/mL (≈ 450 µM) | inactive | inactive | inactive | 250 µg/mL (≈ 450 µM) |  | 
CCn1cc(C(=O)O)c(=O)c2cc(F)c(N3CCN(c4ccc(N)cc4F)CC3)cc21 | < 1.9 µg/mL | inactive | inactive | < 1.9 µg/mL | 1.95 µg/mL (≈ 4.55 µM) | < 1.9 µg/mL | 7.81 µg/mL (≈ 18.2 µM) | < 1.9 µg/mL |  | 
CCn1cc(C(=O)O)c(=O)c2cc(F)c(N3CCN(c4ccc([N+](=O)[O-])cc4F)CC3)cc21 | inactive | inactive | inactive | inactive | inactive | 31.5 µg/mL (≈ 68.7 µM) | inactive | inactive |  | 
NC(N)=S [THIOUREA] |  |  |  |  |  |  |  |  |  | 678
